For assay [1], the target named is T1, Estrogen receptor (Homo sapiens) (UniProt P03372).
T1 sequence (whole entry): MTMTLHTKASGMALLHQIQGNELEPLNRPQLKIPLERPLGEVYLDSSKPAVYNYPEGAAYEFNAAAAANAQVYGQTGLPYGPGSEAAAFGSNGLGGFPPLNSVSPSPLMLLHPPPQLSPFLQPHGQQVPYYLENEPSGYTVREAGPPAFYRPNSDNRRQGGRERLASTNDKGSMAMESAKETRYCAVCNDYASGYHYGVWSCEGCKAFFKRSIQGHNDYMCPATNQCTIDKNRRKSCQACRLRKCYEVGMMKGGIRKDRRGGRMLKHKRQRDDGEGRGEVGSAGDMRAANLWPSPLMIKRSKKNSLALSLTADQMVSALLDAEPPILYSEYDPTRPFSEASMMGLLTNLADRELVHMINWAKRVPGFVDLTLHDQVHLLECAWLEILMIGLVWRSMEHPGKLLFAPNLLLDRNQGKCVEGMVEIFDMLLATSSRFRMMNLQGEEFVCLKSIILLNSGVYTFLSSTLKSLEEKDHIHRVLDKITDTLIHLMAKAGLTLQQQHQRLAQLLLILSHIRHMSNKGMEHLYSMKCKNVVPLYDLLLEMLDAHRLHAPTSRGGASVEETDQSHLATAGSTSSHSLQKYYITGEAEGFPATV
Kind of assay: Ratio of compound to 3,17-beta-estradiol binding affinity at ERalpha expressed in COS-1 cells.

Assay [2] has as its target T1, Estrogen receptor (Homo sapiens). Briefly: Induction of ERalpha-mediated pS2 gene expression in human MCF7 cells at 10 uM after 24 hrs by real-time quantitative PCR analysis. The format is cell-based.
Assay [3] is filed under the species Homo sapiens. Briefly: Selectivity ratio of relative binding affinity for human ERalpha to relative binding affinity for human ERbeta. The method in brief: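 COS-1 cells in DMEM with 10% delipidated FBS were transfected for 24 h with human ERα or ERβ vector (pSG5-hERα/β). Cells were washed, lysed in 0.5 M NaOH at 56 °C for 15 min and counted by scintillation, with nonspecific binding subtracted.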

Assay [4] has as its target T1, Estrogen receptor (Homo sapiens). Kind of assay: Agonist activity at ERalpha expressed in HEK293 cells at 10 uM after 24 hrs by luciferase reporter gene assay relative to 3,17-beta-estradiol. The format is functional, cell-based. The method in brief: (§1)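 HEK293 cells (no endogenous ER) in phenol-free DMEM with 5% delipidated FBS were transfected for 4 h with 5 ng ERα or ERβ expression vector, 75 ng pERE2TATA-LUC reporter and 20 ng pCMVβ. Cells then received 10 μM compound, 10 nM E2 or vehicle (0.1% v/v) for 24 h. Luciferase was normalized to β-galactosidase and expressed as 100% × (test − vehicle)/(E2 − vehicle). Values are means of at least three independent transfections.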

Assay [5] shares this target. Briefly: Antagonist activity at ERalpha in human MCF7 cells assessed as decrease in 3,17-beta-estradiol-induced pS2 gene expression at 1 uM after 24 hrs by real-time quantitative PCR analysis. The format is functional, cell-based. The procedure, abridged: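 Competition format: MCF-7 cells were first grown overnight in phenol red-free DMEM with 5% charcoal-stripped FBS. They were then co-treated for 24 h with 10 nM E2 plus 1 μM compound. Total RNA was extracted and pS2 mRNA was quantified by TaqMan real-time qPCR, normalized to RPLPO.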

Assay [6] concerns the target Estrogen receptor beta (Homo sapiens) (UniProt Q92731). Briefly: Agonist activity at ERbeta expressed in HEK293 cells at 10 uM after 24 hrs by luciferase reporter gene assay relative to 3,17-beta-estradiol. The format is functional, cell-based. The procedure, abridged: as §1
Assay [7] concerns the target T1, Estrogen receptor (Homo sapiens). Kind of assay: Induction of ERalpha-mediated pS2 gene expression in human MCF7 cells at 10 nM after 24 hrs by real-time quantitative PCR analysis. The format is cell-based. The method in brief: (§2)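 MCF-7 cells were grown overnight in phenol red-free DMEM with 5% charcoal-stripped FBS. They were then exposed to ligand at 10 nM final or to solvent for 6 h or 24 h. Total RNA was extracted and reverse-transcribed. pS2 mRNA was measured by TaqMan real-time qPCR with RPLPO as reference and reported as fold change relative to control.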

Assay [8] in a line: Selectivity for ERalpha over ERbeta.
Assay [9] deals with T1, Estrogen receptor (Homo sapiens). Kind of assay: Induction of ERalpha-mediated pS2 gene expression in human MCF7 cells at 10 nM after 6 hrs by real-time quantitative PCR analysis relative to control. The format is cell-based. The procedure, abridged:
as §2

Each structure is given as a SMILES string. Activity calls are given as the source filed them. The rule behind the calls is not given here.

Estrogen receptor beta (Homo sapiens), sequence (Q92731 whole entry): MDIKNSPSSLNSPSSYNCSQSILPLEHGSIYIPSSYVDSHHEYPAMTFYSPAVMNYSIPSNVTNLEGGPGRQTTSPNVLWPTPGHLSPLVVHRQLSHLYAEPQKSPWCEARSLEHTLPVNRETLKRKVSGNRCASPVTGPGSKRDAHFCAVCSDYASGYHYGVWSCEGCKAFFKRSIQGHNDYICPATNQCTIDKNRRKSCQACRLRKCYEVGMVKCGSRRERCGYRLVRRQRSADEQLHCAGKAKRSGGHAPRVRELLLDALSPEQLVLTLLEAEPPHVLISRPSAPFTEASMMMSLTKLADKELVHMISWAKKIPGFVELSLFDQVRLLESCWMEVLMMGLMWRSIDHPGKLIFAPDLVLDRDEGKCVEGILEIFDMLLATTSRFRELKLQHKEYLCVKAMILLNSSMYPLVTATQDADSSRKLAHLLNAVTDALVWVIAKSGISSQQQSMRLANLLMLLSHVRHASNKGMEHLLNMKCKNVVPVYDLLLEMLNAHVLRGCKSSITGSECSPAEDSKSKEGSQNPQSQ

For the compound `O=C(CCCc1ccc(O)cc1)CC(O)c1ccccc1` (single isomer, unassigned; 50a), the Ratio was 2 in [1] and 4 in assay [3]. Besides, the outcome in assay [2] and in assay [7] was inactive. For the same compound, the values for the Activity in assay [4] and in assay [6] were 139% and 170%, respectively. For the same compound, the inhibition in [5] stood at 23%.

Turning to `Oc1ccc(CCCC2=NOC(c3ccccc3)C2)cc1` (single isomer, unassigned; 45a), the Selectivity ratio in assay [8] was 2. The compound further came in with a fold change (FC) in assay [9] of 1.8. For the same compound, the Ratio in [3] is 157. The figures for the Activity in assay [4] and in assay [6] were 104% and 44.7%, respectively. For the same compound, the inhibition in assay [5] is 32%. For the same compound, the outcome in assay [7] was inactive.

Values taken from ChEMBL document CHEMBL1157808, “Synthesis and biological evaluation of phenolic 4,5-dihydroisoxazoles and 3-hydroxy ketones as estrogen receptor alpha and beta agonists” (Bioorg Med Chem, 2010).
